ChEMBL document CHEMBL3351394 (J Med Chem, 2014)
Activity calls are given as the source filed them. The rule behind the calls is not given here.

These compounds were tested against T1, Bile acid receptor (Homo sapiens, UniProt Q96RI1) (assay: Agonist activity at human FXR expressed in human HeLa cells assessed as receptor activation by BSEP promoter-driven firefly luciferase reporter gene assay). Conditions: hela.
T1 sequence (Q96RI1 whole entry): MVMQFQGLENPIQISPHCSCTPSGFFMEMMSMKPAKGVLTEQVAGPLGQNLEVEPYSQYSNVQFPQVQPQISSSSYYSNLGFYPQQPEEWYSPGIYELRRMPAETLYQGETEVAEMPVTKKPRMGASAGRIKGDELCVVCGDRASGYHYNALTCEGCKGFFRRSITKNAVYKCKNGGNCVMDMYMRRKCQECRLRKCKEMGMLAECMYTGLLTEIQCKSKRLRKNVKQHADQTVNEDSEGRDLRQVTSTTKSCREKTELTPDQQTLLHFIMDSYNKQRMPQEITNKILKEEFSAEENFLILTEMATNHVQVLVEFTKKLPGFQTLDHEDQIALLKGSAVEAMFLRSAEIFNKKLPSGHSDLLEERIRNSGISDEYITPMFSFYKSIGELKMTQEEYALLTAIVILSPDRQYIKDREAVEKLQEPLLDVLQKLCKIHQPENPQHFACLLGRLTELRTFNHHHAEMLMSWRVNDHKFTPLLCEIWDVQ
Assay type: cell-based

| SMILES | EC50 |
| --- | --- |
| CC(C)(C)c1ccc(NC(=O)c2ccccc2NC(=O)c2cccc(C(=O)O)c2)cc1 | Not Active |

Same assay, conditions: read-out: EC50

| SMILES | EC50 [nM] |
| --- | --- |
| Cc1c(NC(=O)c2ccccc2NC(=O)c2ccc(C(C)(C)C)cc2)cccc1C(=O)O | 42 |
| CC(C)(C)c1ccc(C(=O)Nc2cc(Br)ccc2C(=O)Nc2cccc(C(=O)O)c2)cc1 | 48 |
| CSc1cccc(NC(=O)c2ccccc2NC(=O)c2ccc(C(C)(C)C)cc2)c1 | 200 |
| Cc1ccc(NC(=O)c2ccccc2NC(=O)c2ccc(C(C)(C)C)cc2)cc1C(=O)O | 45 |
| COc1ccc(C(=O)Nc2ccc(C)c(C(=O)O)c2)c(NC(=O)c2ccc(C(C)(C)C)cc2)c1 | 87 |
| O=C(O)c1cccc(NC(=O)c2ccccc2NC(=O)c2ccc(Br)cc2)c1 | 3700 |
| CC(C)(C)c1ccc(C(=O)Nc2ccccc2C(=O)Nc2cc(C(=O)O)ccc2Cl)cc1 | 1100 |
| Cc1ccc(C(=O)Nc2ccc(C)c(C(=O)O)c2)c(NC(=O)c2ccc(C(C)(C)C)cc2)c1 | 43 |
| O=C(O)c1cccc(NC(=O)c2ccccc2NC(=O)c2ccc(C(F)(F)F)cc2)c1 | 6900 |
| COc1ccc(NC(=O)c2ccccc2NC(=O)c2ccc(C(C)(C)C)cc2)cc1C(=O)O | 47 |
| Cc1ccc(NC(=O)c2ccc(Cl)cc2NC(=O)c2ccc(C(C)(C)C)cc2)cc1C(=O)O | 110 |
| O=C(O)c1cccc(NC(=O)c2ccccc2NC(=O)c2ccc3c(c2)OCO3)c1 | 10000 |
| CC(C)(C)c1ccc(C(=O)Nc2ccccc2C(=O)Nc2cccc(CC(=O)O)c2)cc1 | 420 |
| CC(=O)c1cccc(NC(=O)c2ccccc2NC(=O)c2ccc(C(C)(C)C)cc2)c1 | 480 |
| COc1ccc(NC(=O)c2ccccc2NC(=O)c2ccc(C(C)(C)C)cc2)cc1OC | 71 |
| O=C(O)c1cccc(NC(=O)c2ccccc2NC(=O)c2ccc3c(c2)OCCO3)c1 | 4900 |
| O=C(/C=C/c1ccccc1)Nc1ccccc1C(=O)Nc1cccc(C(=O)O)c1 | 5200 |
| O=C(O)c1cccc(NC(=O)c2ccccc2NC(=O)c2ccc(C(F)(F)F)c(F)c2)c1 | 5000 |
| CC(C)(C)c1ccc(C(=O)Nc2ccccc2C(=O)Nc2cccc(C(N)=O)c2)cc1 | 74 |
| CC(C)(C)c1ccc(C(=O)Nc2cc(Cl)ccc2C(=O)Nc2cccc(C(=O)O)c2)cc1 | 47 |
| CC(C)(C)c1ccc(C(=O)Nc2ccccc2C(=O)Nc2cccc(CCC(=O)O)c2)cc1 | 64 |
| CC(C)(C)c1ccc(C(=O)Nc2ccccc2C(=O)Nc2cccc(C(=O)O)c2)cc1 | 280 |
| CC(C)(C)c1ccc(C(=O)Nc2ccccc2C(=O)Nc2cccc(C#N)c2)cc1 | 230 |
| CC(C)(C)c1ccc(C(=O)Nc2ccccc2C(=O)Nc2cc(C(=O)O)ccc2F)cc1 | 480 |
| Cc1ccc(C(=O)Nc2cccc(C(=O)O)c2)c(NC(=O)c2ccc(C(C)(C)C)cc2)c1 | 61 |
| CC(C)(C)c1ccc(C(=O)Nc2ccccc2C(=O)Nc2ccc(Cl)c(C(=O)O)c2)cc1 | 280 |
| CC(C)(C)c1ccc(C(=O)Nc2ccccc2C(=O)Nc2cccc(-c3nnn[nH]3)c2)cc1 | 2900 |
| CC(C)(C)c1ccc(C(=O)Nc2ccccc2C(=O)Nc2ccc(Br)c(C(=O)O)c2)cc1 | 150 |
| COc1ccc(C(=O)O)cc1NC(=O)c1ccccc1NC(=O)c1ccc(C(C)(C)C)cc1 | 4700 |
| COc1cccc(NC(=O)c2ccccc2NC(=O)c2ccc(C(C)(C)C)cc2)c1 | 380 |

Each compound was assayed against T2, Bile acid receptor (Homo sapiens) (UniProt Q96RI1) (assay: Agonist activity at human FXR expressed in human HeLa cells assessed as receptor activation at 30 uM by BSEP promoter-driven firefly luciferase reporter gene assay relative to 3 uM GW4064). Conditions: not given.
T2 sequence (whole entry): T1 sequence (Q96RI1 whole entry)
Assay type: cell-based
How it was run: (§1)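 HeLa cells were calcium-phosphate transfected with pcDNA3-hFXR, pSG5-hRXR, a BSEP-promoter firefly luciferase (BSEP-pGL3) and pRL-SV40, then kept in 0.5% charcoal-stripped FCS. 24 h post-transfection, compound in 0.1% DMSO was added for 24 h; in antagonist mode it was given in competition with GW4064. Dual-luciferase firefly/renilla RLU gave fold over untreated and activity relative to 3 μM GW4064. Triplicate wells, ≥3 independent runs.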

| SMILES | Activity |
| --- | --- |
| CC(C)(C)c1ccc(C(=O)Nc2c(Cl)cccc2C(=O)Nc2cccc(C(=O)O)c2)cc1 | inactive |
| CC(C)(C)c1ccc(C(=O)Nc2cc([N+](=O)[O-])ccc2C(=O)Nc2cccc(C(=O)O)c2)cc1 | inactive |
| CC(C)(C)c1ccc(C(=O)Nc2ccccc2C(=O)Nc2ccc([N+](=O)[O-])c(C(=O)O)c2)cc1 | inactive |
| COc1ccc(NC(=O)c2ccc(C(C)(C)C)cc2)c(C(=O)Nc2cccc(C(=O)O)c2)c1 | inactive |
| O=C(O)c1cccc(NC(=O)c2ccccc2NC(=O)c2cc(C(F)(F)F)cc(C(F)(F)F)c2)c1 | inactive |
| CC(C)(C)c1ccc(C(=O)Nc2cccc(Cl)c2C(=O)Nc2cccc(C(=O)O)c2)cc1 | inactive |
| O=C(Cc1ccccc1)Nc1ccccc1C(=O)Nc1cccc(C(=O)O)c1 | inactive |
| Nc1ccccc1C(=O)Nc1cccc(C(=O)O)c1 | inactive |
| Cc1ccc(C(=O)O)cc1NC(=O)c1ccccc1NC(=O)c1ccc(C(C)(C)C)cc1 | inactive |
| COc1cc(NC(=O)c2ccccc2NC(=O)c2ccc(C(C)(C)C)cc2)cc(OC)c1OC | inactive |

Each compound was assayed against T1, Bile acid receptor (assay: Antagonist activity at human FXR expressed in human HeLa cells assessed as inhibition of receptor activation by BSEP promoter-driven firefly luciferase reporter gene assay). Conditions: not given.
Assay type: cell-based
How it was run: as §1

| SMILES | IC50 [nM] |
| --- | --- |
| COc1ccc(NC(=O)c2ccc(C(C)(C)C)cc2)c(C(=O)Nc2cccc(C(=O)O)c2)c1 | 15100 |
| CC(C)(C)c1ccc(C(=O)Nc2ccc(Cl)cc2C(=O)Nc2cccc(C(=O)O)c2)cc1 | 12300 |

The compounds below were run against T2, Bile acid receptor (Homo sapiens) (assay: Antagonist activity at human FXR expressed in human HeLa cells assessed as inhibition of receptor activation by BSEP promoter-driven firefly luciferase reporter gene assay relative to untreated control). Conditions: concentration not given here.
Assay type: cell-based
How it was run: as §1

| SMILES | inhibition [%] |
| --- | --- |
| COc1ccc(NC(=O)c2ccc(C(C)(C)C)cc2)c(C(=O)Nc2cccc(C(=O)O)c2)c1 | 10 |
| CC(C)(C)c1ccc(C(=O)Nc2ccc(Cl)cc2C(=O)Nc2cccc(C(=O)O)c2)cc1 | 15 |

What follows are compounds tested against T2, Bile acid receptor (Homo sapiens) (assay: Agonist activity at FXR in human HepG2 cells assessed as induction of BSEP mrNA expression at 3 uM by quantitative PCR method). Conditions: not given.
Assay type: cell-based
How it was run: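 HepG2 cells were seeded at 2 × 10⁶ per well. After 24 h they were switched to MEM with 1% charcoal-stripped FCS, and 24 h later dosed with compound (0.1, 0.3, 1, 3, 10 μM; 0.1% DMSO final) for 24 h. Total RNA was reverse transcribed and analysed by qPCR, GAPDH-normalized, ΔΔCt method. Samples were run in duplicate in ≥4 independent experiments.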

| SMILES | Activity [%] |
| --- | --- |
| CC(C)c1onc(-c2c(Cl)cccc2Cl)c1COc1ccc(/C=C/c2cccc(C(=O)O)c2)c(Cl)c1 | 1520 |
